Plk1 PBD FP = Plk1 polo box domain binding inhibitors, primary screen, biochemical, fluorescence polarization | Plk1 PBD phosphopeptide binding | Serine/threonine-protein kinase PLK1 (Homo sapiens), P53350 | inhibition, %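 (tested at about 20 µM)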 | actives 0.13% (n = 97,000); in the data active means inhibition above about 34%, passing the limit was not always enough
EphB4 ephrin blk = EphB4-ephrin-B2 interaction antagonists, primary screen, biochemical, TNYL-RAW peptide probe, fluorescence polarization. actives 0.15% (n = 97,000). EphB4 LBD / TNYL-RAW-Alexa532 peptide. AID 720, 2007. Ephrin type-B receptor 4 (Homo sapiens), P54760. inhibition, % at 7 µM;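 active means inhibition above the screen-wide mean inhibition plus 3 SD, cut at about 15% in these data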;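 further: 0% = DMSO wells and 100% = excess unlabeled TNYL-RAW peptide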
PostGolgi ctrl = growth inhibition of yeast control strain, primary screen, counter-screen for post-Golgi transport modulator project; efflux-deficient yeast background strain, growth absorbance A615, 16 h; inhibition, % at 10 µM; actives 5% (n = 98,000); AID 738, 2007
PLK1 inh = human PLK1 kinase inhibitors, primary screen, biochemical, TR-FRET. actives 0.53% (n = 97,000). inhibition, % at 10 µM. Serine/threonine-protein kinase PLK1 (Homo sapiens), P53350. recombinant PLK1 kinase, TR-FRET peptide phosphorylation;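 active means inhibition of 50% or more in the single-concentration screen; inactive means inhibition below 50%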;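 further: 0% = DMSO max control and 100% = H-89 dihydrochloride min control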
PostGolgi yeast = phenotypic screen on post-Golgi transport, primary screen. inhibition, % at 10 µM. actives 0.9% (n = 98,000). AID 739, 2007. post-Golgi transport phenotypic cell assay;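 further: yeast cells grown in 1536-well plates; yeast grown about 18 h at 30C before absorbance read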
Rev-RRE block = HIV-1 Rev-RRE binding inhibitors, primary screen, biochemical, FRET, protein-RNA interaction | inhibition, % at 8 µM | Rev peptide-RRE RNA binding | actives 0.79% (n = 97,000) | P05866;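 active means inhibition above the screen-wide mean plus 3 SD, cut at about 35% in these data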;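 further: 0% = median DMSO wells and 100% = median Neomycin B control wells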
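Test system – labelled RRE RNA duplex and labelled Rev peptide · Signal – fluorescein-to-Cy5 FRET, 480 nm excitation · Evaluation – % inhibition of FRET ratio versus controls · Benchmarks – DMSO low control, neomycin B high control · Incubation – 5 min RNA-compound premix plus 15 min binding step, 25 °C · Medium – HEPES pH 7.5 salt buffer with EDTA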
* = called active by the depositor; . = not tested or not shown; [ ] = another dose, or the depositor's remark. This is a sample that favours compounds with a hit; in the whole collection about 6.4% have one here. Unless noted, no stated cut-off is given here; in the data, active means inhibition above about 30%; inactive means the rest.

SMILES	Plk1 PBD FP	EphB4 ephrin blk	PostGolgi ctrl	PLK1 inh	PostGolgi yeast	Rev-RRE block
Clc1cccc(Cl)c1/C=C/c1nc2ccccc2[nH]1	-12	-4	66*	-19	8	2
Cc1ccc(C)c(S(=O)(=O)Nc2ccc3scnc3c2)c1	-2	2	50*	-6	-5	5
CC(=O)c1ccc(-n2nncc2C(C)(C)C)cc1	9	0	33*	-1	-9	3
CN(C)CCNC=C(C(=O)Nc1ccc(Cl)cc1Cl)C(=O)Nc1ccc(Cl)cc1Cl	-17	0	99*	-3	40*	0
COCCN1C(=O)c2oc3cc(C)c(C)cc3c(=O)c2C1c1cccc(O)c1 (centres undefined)	-20	2	.	3	.	8
CCOc1ccc2nc(NC(=O)CN3CCC(n4nnc5cc(F)ccc54)CC3)sc2c1	-13	2	34*	2	10	9
CCc1cc2cccc(C)c2nc1SCC(=O)NNC(=O)c1ccco1	-5	0	38*	0	-5	6
CN1C(=O)CC(C(=O)O)SC1=Nc1ccc(F)cc1 (centres undefined)	-2	2	.	-9	.	8
NS(=O)(=O)c1ccc(NC(=O)COC(=O)CCNC(=O)NC23CC4CC(CC(C4)C2)C3)cc1	-10	3	8	-7	-1	5
CCCOc1ccc(C(=O)NCc2cccnc2)cc1	11	-6	32*	0	6	2
CSc1cccc(-n2cc(-c3ccc4c(c3)OCO4)[nH]c2=O)c1	-17	3	4	8	-2	9
Clc1ccc(-n2ncc3c(NCc4ccco4)ncnc32)cc1	8	-7	9	-7	-1	1
Cc1ccc(Nc2nc(N)nc(CSc3nc4ccccc4s3)n2)cc1	-5	-4	51*	-2	2	-7
O=C(COc1ccc2ccccc2c1Br)N1CCN(c2ccccn2)CC1	0	5	37*	-5	-14	2
Cc1ccc(N(CC(O)Cn2c3ccccc3c3ccccc32)S(C)(=O)=O)cc1 (centres undefined)	-23	5	51*	1	18	14
Cc1ccc(-c2nc3cc(C)ccc3o2)cc1	0	6	8	-12	3	6
COc1ccc(O)c(C(=O)CC(=O)c2ccccc2)c1	-4	6	33*	-17	12	8
O=C(CSc1ccc(Cl)cc1)N1CCN(c2ccc(Cl)cc2[N+](=O)[O-])CC1	11	-4	72*	-11	2	11
CCOC(=O)Cc1c(C)[nH]c(=S)[nH]c1=O	-17	-3	6	2	1	1
CCOc1ccc(NC(=O)CSC(N)=O)cc1	.	.	-10	.	-8	.
CC(C)Cn1c(-c2ccccc2F)n[nH]c1=S	-18	-5	33*	-17	8	3
c1ccc(CN2CCN(C3=Nc4cccc5cccc3c45)CC2)cc1	-33	1	16	-5	3	32
O=C(NCCc1ccc(Cl)cc1)C1CCC(=O)N1C1CCCC1 (centres undefined)	-22	-10	15	-5	4	6
Nc1nnc(-c2ccco2)s1	-4	6	3	-6	-6	-1
O=C(c1ccc2ccccc2n1)N1CCN(c2ccccc2O)CC1	-7	3	11	-14	0	-1
SMILES	Plk1 PBD FP	EphB4 ephrin blk	PostGolgi ctrl	PLK1 inh	PostGolgi yeast	Rev-RRE block
CCC1CC2CC(NC(C)=O)C1C2 (centres undefined)	-1	-2	33*	-12	0	6
CCN1C(=O)/C(=C/c2ccc(C)s2)NC1=S	2	2	14	-7	-9	6
O=C(Cc1cccs1)N1CCN(c2nc(-c3ccc(Cl)cc3)cs2)CC1	21	-1	51*	-7	1	1
Fc1ccc(Sc2cc(Cl)c(-c3ccccc3)nn2)cc1	-6	20*	39*	-11	-3	10
Cc1nnc(-c2cccc(Br)c2)c2cn(-c3ccccc3Cl)nc12	0	-4	27	-4	102*	7
COc1ccc(S(=O)(=O)Nc2ccc(C)cc2)cc1OC	22	-7	17	-4	-1	-2
O=C1NC(=O)/C(=C\c2ccccc2Oc2ccc(F)c(F)c2)S1	14	-7	43*	-7	12	6
COc1ccccc1CN=Cc1[nH]c2ccc(Br)c(Cl)c2c1O	-134	-2	18	-21	0	87*[fluorescence artefact?]
Cn1c(N/N=C/c2cccs2)cc(=O)n(C)c1=O	12	7	35*	-3	1	4
CCOC(=O)C1=C(CSCC(=O)OC)NC(=O)NC1c1cc(C)ccc1C (centres undefined)	-9	0	13	-13	-6	5
O=C(Nc1ccccc1C(=O)N1CCCC1)c1cccc(S(=O)(=O)N2CCCCC2)c1	9	3	9	-1	0	3
O=c1nc2scc(-c3ccccc3)n2c2ccccc12	3	-1	14	-6	2	1
CC(NCc1ccco1)C(=O)N1CCc2ccccc2C1 (centres undefined)	-16	8	-2	4	-2	11
Cc1nc2nc(-c3ccc(Cl)cc3)[nH]n2c(=O)c1C	0	5	11	-12	1	4
COc1ccc(Cl)cc1-c1nc(-c2ccncc2)no1	-10	10	3	-17	6	8
O=C(Nc1ccccc1)c1sc2cc(C(F)(F)F)cnc2c1-c1cccs1	-7	3	3	-9	18	12
O=C(O)c1ccc(NS(=O)(=O)c2ccc(Cl)cc2)cc1	-7	2	-4	-10	16	9
CC(C)N1CC=C2C(C#N)=C(N)C(C#N)(C#N)[C@H](c3ccoc3)[C@H]2C1	9	0	20	1	-1	107*[fluorescence artefact?]
Cc1cc(/C=C2\SC(=S)NC2=O)c(C)n1C1CC1	-23	0	56*	-4	0	65*
Cc1ccc(N2C(=O)CSC2c2ccccn2)cc1Cl (centres undefined)	10	-7	9	-4	-5	0
Cc1nc2ccccc2c2c1C(=O)N(C1CCCCCCC1)C2=O	-8	-11	-7	-8	-2	4
CCCn1c(SCC(=O)c2cc(OC)ccc2OC)nnc1C(C)C	13	-1	10	3	18	1
Cc1ccc(N=Cc2cc(C)n(C3CCCC3)c2C)cc1	-10	7	5	-8	0	6
COc1ccc(-n2c(C)c(C(C)=O)c3cc(O)ccc32)cc1	-25	1	32*	-8	-1	2
O=C(COc1ccc(S(=O)(=O)NC2CCCCC2)cc1Cl)Nc1ccc2c(c1)OCO2	-6	5	43*	-4	-2	24
